In ChEMBL document CHEMBL4422698, “Wortmannin and Wortmannine Analogues from an Undescribed Niesslia sp” (2019):
In brackets after ≈: the same amount, converted by molar mass. Activity calls are given as the source filed them. The calls are words filed in the database; no cut-off is given here.

How the values were obtained:
Cryptococcus neoformans [1] = assay: Antifungal activity against Cryptococcus neoformans H99 assessed as zone of inhibition at 50 ug/disk by disk diffusion method; assay type: functional; conditions: for inhibition zone (IZ): var grubii H99; for zone of inhibition at 50 µg/disc: var grubii H99, read-out: IZ
Procedure, shortened: (§1)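 Agar disk diffusion zone-of-inhibition assay on C. albicans ATCC 10231, C. neoformans H99 and S. aureus ATCC 43330, run per NCCLS recommendations. Compound applied at 50 μg/disk, amphotericin B control at 25 μg/disk. Inhibition zone diameter recorded in mm.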

Candida albicans [2] = assay: Antifungal activity against Candida albicans ATCC 10231 assessed as zone of inhibition at 50 ug/disk by disk diffusion method; assay type: functional; conditions: for zone of inhibition at 50 µg/disc: read-out: IZ; procedure, shortened: as §1
Staphylococcus aureus = assay: Antibacterial activity against Staphylococcus aureus ATCC 43330 assessed as zone of inhibition at 50 ug/disk by disk diffusion method; assay type: functional, organism-based; procedure, shortened: as §1
Candida albicans [3] = assay: Antifungal activity against Candida albicans ATCC 10231 measured after 48 hrs by broth microdilution method; assay type: functional; conditions: ATCC 10231, 48 h
Procedure, shortened: (§2)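 NCCLS serial broth microdilution in RPMI-1640 with 0.165 M MOPS, pH 7.0. Compounds dissolved in DMSO and serially diluted in the medium. MIC-50 taken spectrophotometrically as the lowest concentration giving 50% growth inhibition versus the untreated control. Read at 48 h for C. albicans and A. fumigatus, 72 h for C. neoformans.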

Aspergillus fumigatus = assay: Antifungal activity against Aspergillus fumigatus measured after 48 hrs by broth microdilution method; assay type: functional; procedure, shortened: as §2
Cryptococcus neoformans [4] = assay: Antifungal activity against Cryptococcus neoformans H99 measured after 72 hrs by broth microdilution method; assay type: functional; conditions: var grubii H99 ; procedure, shortened: as §2
Candida albicans [5] = assay: Antifungal activity against Candida albicans ATCC 10231 at 25 uM measured after 24 hrs
[6] = system: Schizosaccharomyces pombe; assay: Ratio of MIC50 for Schizosaccharomyces pombe isolate MJ1682 harboring efflux mutant to MIC50 for Schizosaccharomyces pombe SAK1; assay type: functional
Procedure, shortened: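 S. pombe efflux mutant MJ1682 (caf5::bsdR pap1-del pmd1-del mfs1-del bfr1-del) and wild-type SAK1 grown in YES medium for 72 h with serially diluted compound. Viability read on a plate reader with Alamar Blue, itraconazole as positive control. Ratio of the MIC50 of the mutant to that of the wild type.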

Candida albicans [7] = assay: Antifungal activity against Candida albicans ATCC 10231 assessed as zone of inhibition at 25 ug/disk by disk diffusion method; assay type: functional; conditions: read-out: IZ
Cryptococcus neoformans [8] = assay: Antifungal activity against Cryptococcus neoformans H99 assessed as zone of inhibition at 25 ug/disk by disk diffusion method; assay type: functional; conditions: var grubii H99, read-out: IZ; procedure, shortened: as §1

Row | Compound | inhibition zone (IZ) (Cryptococcus neoformans [1]) | inhibition zone (IZ) (Candida albicans [2]) | inhibition zone (IZ) (Staphylococcus aureus) | further results
1 | COC[C@H]1OC(=O)[C@@H]2[C@@H](O)NC(=O)[C@@]23C(=O)C2=C([C@H](OC(=O)C(C)C)C[C@]4(C)C(=O)CC[C@@H]24)[C@@]13C | inactive | inactive | inactive | –
2 | CCC(C)C(=O)O[C@@H]1C[C@]2(C)C(=O)CC[C@H]2C2=C1[C@]1(C)c3c(coc3C2=O)C(=O)O[C@@H]1COC (stereo not given in full) | – | – | inactive | zone of inhibition at 50 µg/disc (Cryptococcus neoformans [1]): 16 mm; zone of inhibition at 50 µg/disc (Candida albicans [2]): 25 mm; MIC50 (Candida albicans [3]): 200 µM (≈ 94.1 µg/mL); MIC50 (Aspergillus fumigatus): 200 µM (≈ 94.1 µg/mL); MIC50 (Cryptococcus neoformans [4]): 100 µM (≈ 47.1 µg/mL); Activity (Candida albicans [5]): Active; Ratio [6]: 0.1
3 | CCC(C)C(=O)O[C@@H]1C[C@]2(C)C(=O)CC[C@H]2C2=C1[C@@]1(C)[C@@H](COC)OC(=O)[C@@H]3[C@@H](O)NC(=O)[C@@]31C2=O (stereo not given in full) | inactive | inactive | inactive | –
4 | COC[C@H]1OC(=O)[C@@H]2[C@H](O)NC(=O)[C@@]23C(=O)C2=C([C@H](OC(=O)C(C)C)C[C@]4(C)C(=O)CC[C@@H]24)[C@@]13C | inactive | inactive | inactive | –
5 | COC[C@H]1OC(=O)c2coc3c2[C@@]1(C)C1=C(C3=O)[C@@H]2CCC(=O)[C@@]2(C)C[C@H]1OC(=O)C(C)C | – | – | inactive | zone of inhibition at 50 µg/disc (Cryptococcus neoformans [1]): 13 mm; zone of inhibition at 50 µg/disc (Candida albicans [2]): 25 mm
6 | C[C@@H]1[C@H](O)[C@@H](C)/C=C/C=C/C=C/C=C/C=C/C=C/C=C/[C@H](O[C@@H]2O[C@H](C)[C@@H](O)[C@H](N)[C@@H]2O)C[C@@H]2O[C@](O)(C[C@@H](O)C[C@@H](O)[C@H](O)CC[C@@H](O)C[C@@H](O)CC(=O)O[C@H]1C)C[C@H](O)[C@H]2C(=O)O [AMPHOTERICIN B] | – | – | – | zone of inhibition at 25 µg/disc (Candida albicans [7]): 10 mm; zone of inhibition at 25 µg/disc (Cryptococcus neoformans [8]): 13 mm
7 | CCC(C)C(=O)O[C@@H]1C[C@]2(C)C(=O)CC[C@H]2C2=C1[C@@]1(C)[C@@H](COC)OC(=O)[C@@H]3[C@H](O)NC(=O)[C@@]31C2=O (stereo not given in full) | inactive | inactive | inactive | –
